# Results reported in ChEMBL document CHEMBL1132274, “2,7-Disubstituted amidofluorenone derivatives as inhibitors of human telomerase” (J Med Chem, 1999).
# Activity calls are given as the source filed them. The rule behind the calls is not given here.
# How the values were obtained:
# CH1 [1] = assay: Cytotoxicity measured in human ovarian cell line CH1 using sulforhodamine B (SRB) assay.; assay type: functional, cell-based
# Procedure, shortened: (§1)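 SRB growth-inhibition assay in human ovarian carcinoma cells: 3000–6000 cells/well attached overnight, then salts (dissolved at 500 μM in water) added in quadruplicate at final 0.05, 0.25, 1, 5 and 25 μM. After 96 h, cells fixed with ice-cold 10% TCA and stained with 0.4% SRB. Mean A540 expressed as % of untreated control; IC50 = concentration giving 50% growth inhibition.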
# [2] = molecular target: DNA polymerase I, thermostable (Thermus aquaticus) (UniProt P19821); assay: Inhibitory activity against taq polymerase at 50 uM; Slight
# [3] = molecular target: DNA polymerase I, thermostable (Thermus aquaticus) (UniProt P19821); assay: Inhibitory activity against taq polymerase at 20 uM; No inhibition
# [4] = molecular target: DNA polymerase I, thermostable (Thermus aquaticus) (UniProt P19821); assay: Inhibitory activity against taq polymerase at 10 uM; No inhibition
# A2780 [5] = assay: Cytotoxicity measured in human ovarian cell line A2780 using sulforhodamine B (SRB) assay; assay type: functional, cell-based; procedure, shortened: as §1
# [6] = molecular target: Telomerase reverse transcriptase (Homo sapiens, UniProt O14746); assay: Inhibitory activity against telomerase
# Procedure, shortened: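 Modified TRAP with extract from exponentially growing A2780 ovarian carcinoma cells. Telomerase then inactivated at 80 °C for 5 min, CX primer and Taq added, 31 PCR cycles. Products analysed by denaturing PAGE with phosphorimaging/autoradiography, or by filter scintillation counting.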
# SK-OV-3 [7] = assay: Cytotoxicity measured in human ovarian cell line SKOV-3 using sulforhodamine B (SRB) assay.; assay type: functional, cell-based; procedure, shortened: as §1
# [8] = molecular target: DNA polymerase I, thermostable (Thermus aquaticus) (UniProt P19821); assay: Inhibitory activity against taq polymerase at 50 uM; No inhibition
# [9] = molecular target: DNA polymerase I, thermostable (Thermus aquaticus) (UniProt P19821); assay: Inhibitory activity against taq polymerase at 50 uM; Significant
# A2780 [10] = assay: Cytotoxicity activity of the compound was measured in human ovarian cell line A2780 using sulforhodamine B (SRB) assay; assay type: functional, cell-based; procedure, shortened: as §1
# CH1 [11] = assay: Cytotoxicity activity was measured in human ovarian cell line CH1 using sulforhodamine B (SRB) assay; assay type: functional, cell-based; procedure, shortened: as §1
# SK-OV-3 [12] = assay: Cytotoxicity activity was measured in human ovarian cell line SKOV-3 using sulforhodamine B (SRB) assay; assay type: functional, cell-based; procedure, shortened: as §1
# Sequence of DNA polymerase I, thermostable (Thermus aquaticus) (P19821 whole entry): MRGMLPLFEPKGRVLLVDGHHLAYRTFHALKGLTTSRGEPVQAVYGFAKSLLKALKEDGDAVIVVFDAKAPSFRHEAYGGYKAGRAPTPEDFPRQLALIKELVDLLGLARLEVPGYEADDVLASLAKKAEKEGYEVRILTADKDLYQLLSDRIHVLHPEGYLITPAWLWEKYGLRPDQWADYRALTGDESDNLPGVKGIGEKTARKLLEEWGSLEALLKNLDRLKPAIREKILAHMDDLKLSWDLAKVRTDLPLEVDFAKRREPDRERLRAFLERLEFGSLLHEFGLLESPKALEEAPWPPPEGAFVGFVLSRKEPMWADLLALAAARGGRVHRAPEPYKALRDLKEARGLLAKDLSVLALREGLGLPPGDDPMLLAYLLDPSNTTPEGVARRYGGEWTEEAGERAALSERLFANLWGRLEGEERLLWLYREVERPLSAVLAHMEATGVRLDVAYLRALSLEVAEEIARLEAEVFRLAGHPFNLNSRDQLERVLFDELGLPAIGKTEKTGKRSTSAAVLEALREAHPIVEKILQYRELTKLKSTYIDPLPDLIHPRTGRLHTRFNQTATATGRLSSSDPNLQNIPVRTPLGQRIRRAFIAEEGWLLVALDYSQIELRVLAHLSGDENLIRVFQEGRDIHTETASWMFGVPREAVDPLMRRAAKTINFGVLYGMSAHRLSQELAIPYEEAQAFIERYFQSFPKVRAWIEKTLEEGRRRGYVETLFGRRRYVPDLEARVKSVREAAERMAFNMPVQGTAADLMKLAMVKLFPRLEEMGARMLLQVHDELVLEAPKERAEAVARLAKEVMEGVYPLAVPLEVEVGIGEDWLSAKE
# Sequence of Telomerase reverse transcriptase (O14746 whole entry): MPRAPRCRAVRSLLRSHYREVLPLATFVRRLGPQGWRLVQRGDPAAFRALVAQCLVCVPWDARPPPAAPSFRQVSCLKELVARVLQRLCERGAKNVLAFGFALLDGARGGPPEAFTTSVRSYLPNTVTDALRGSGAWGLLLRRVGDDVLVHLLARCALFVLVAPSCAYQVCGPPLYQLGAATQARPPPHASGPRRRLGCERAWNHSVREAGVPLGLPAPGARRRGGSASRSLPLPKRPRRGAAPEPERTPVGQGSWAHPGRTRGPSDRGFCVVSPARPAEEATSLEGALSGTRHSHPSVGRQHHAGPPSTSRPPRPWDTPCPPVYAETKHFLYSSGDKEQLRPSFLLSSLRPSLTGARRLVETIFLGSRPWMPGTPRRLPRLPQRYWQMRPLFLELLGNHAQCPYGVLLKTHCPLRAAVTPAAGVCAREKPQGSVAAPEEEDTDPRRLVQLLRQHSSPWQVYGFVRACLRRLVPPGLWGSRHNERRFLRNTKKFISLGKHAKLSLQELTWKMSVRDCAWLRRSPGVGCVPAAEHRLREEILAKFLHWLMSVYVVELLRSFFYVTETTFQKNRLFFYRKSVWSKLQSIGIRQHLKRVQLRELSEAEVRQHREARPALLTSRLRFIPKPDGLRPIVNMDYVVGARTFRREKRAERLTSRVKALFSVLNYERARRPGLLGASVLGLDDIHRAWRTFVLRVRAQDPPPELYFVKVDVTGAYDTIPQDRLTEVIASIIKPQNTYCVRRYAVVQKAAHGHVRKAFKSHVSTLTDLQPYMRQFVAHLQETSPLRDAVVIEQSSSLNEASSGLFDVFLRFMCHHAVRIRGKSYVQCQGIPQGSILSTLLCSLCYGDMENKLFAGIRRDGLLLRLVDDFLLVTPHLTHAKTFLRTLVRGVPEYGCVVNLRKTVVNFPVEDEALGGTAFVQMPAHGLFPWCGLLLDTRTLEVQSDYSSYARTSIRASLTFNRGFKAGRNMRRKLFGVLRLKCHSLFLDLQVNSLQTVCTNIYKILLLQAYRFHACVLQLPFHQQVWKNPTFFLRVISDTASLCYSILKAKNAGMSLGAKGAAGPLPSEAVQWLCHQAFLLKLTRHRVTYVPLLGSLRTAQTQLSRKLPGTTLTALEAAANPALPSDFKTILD
inhibition [2],inhibition [3],inhibition [4],IC50 [6] [µM],inhibition [8],inhibition [9],SMILES,IC50 (CH1 [1]) [µM],IC50 (A2780 [5]) [µM],IC50 (SK-OV-3 [7]) [µM],IC50 (A2780 [10]) [µM],IC50 (CH1 [11]) [µM],IC50 (SK-OV-3 [12]) [µM]
Weak inhibition,inactive,inactive,> 20,,,CC1CC[N+](C)(CCC(=O)Nc2ccc3c(c2)C(=O)c2cc(NC(=O)CC[N+]4(C)CCC(C)CC4)ccc2-3)CC1 (stereo not drawn),> 25,2.5,3.75,,,
,inactive,inactive,14,inactive,,CCC1CCCCN1CCC(=O)Nc1ccc2c(c1)C(=O)c1cc(NC(=O)CCN3CCCCC3CC)ccc1-2 (stereo not drawn),2.15,2.2,3.15,,,
,inactive,inactive,15.5,inactive,,CCN(CC)CCC(=O)Nc1ccc2c(c1)C(=O)c1cc(NC(=O)CCN(CC)CC)ccc1-2,8,14,9.65,,,
,inactive,inactive,27.3,inactive,,C[N+]1(CCC(=O)Nc2ccc3c(c2)C(=O)c2cc(NC(=O)CC[N+]4(C)CCOCC4)ccc2-3)CCOCC1,2.15,2.55,2.45,,,
,inactive,inactive,12,inactive,,CC1CCCCN1CCC(=O)Nc1ccc2c(c1)C(=O)c1cc(NC(=O)CCN3CCCCC3C)ccc1-2 (stereo not drawn),1.8,10.5,12,,,
,inactive,inactive,> 20,,Significant,C[N+]1(CCC(=O)Nc2ccc3c(c2)C(=O)c2cc(NC(=O)CC[N+]4(C)CCCCC4CCO)ccc2-3)CCCCC1CCO (stereo not drawn),3.15,5.2,5.2,,,
,inactive,inactive,> 50,inactive,,O=C(CCN1CCN(Cc2ccccc2)CC1)Nc1ccc2c(c1)C(=O)c1cc(NC(=O)CCN3CCN(Cc4ccccc4)CC3)ccc1-2,> 25,> 25,> 25,,,
,inactive,inactive,> 50,inactive,,O=C(CCN1CCN(c2ncccn2)CC1)Nc1ccc2c(c1)C(=O)c1cc(NC(=O)CCN3CCN(c4ncccn4)CC3)ccc1-2,> 25,> 25,> 25,,,
,,,,,,CCN(CC)CCC(=O)Nc1ccc2c(c1)C(=O)c1cc(NC(=O)CCN(CC)CC)ccc1C2=O,,2.15,,,,
,inactive,inactive,9,inactive,,O=C(CCN1CCCCC1)Nc1ccc2c(c1)C(=O)c1cc(NC(=O)CCN3CCCCC3)ccc1-2,7.6,11,11,,,
,inactive,inactive,18.5,inactive,,O=C(CCN1CCC(O)CC1)Nc1ccc2c(c1)C(=O)c1cc(NC(=O)CCN3CCC(O)CC3)ccc1-2,> 25,> 25,> 25,,,
,inactive,inactive,> 20,inactive,,CC1CCN(CCC(=O)Nc2ccc3c(c2)C(=O)c2cc(NC(=O)CCN4CCC(C)CC4)ccc2-3)CC1,> 25,2.2,7.6,,,
Weak inhibition,inactive,inactive,> 20,,,CC1CCCC[N+]1(C)CCC(=O)Nc1ccc2c(c1)C(=O)c1cc(NC(=O)CC[N+]3(C)CCCCC3C)ccc1-2 (stereo not drawn),2.6,4.85,3.95,,,
,inactive,inactive,21,inactive,,C[N+]1(CCC(=O)Nc2ccc3c(c2)C(=O)c2cc(NC(=O)CC[N+]4(C)CCCCC4)ccc2-3)CCCCC1,5.2,4.3,3.9,,,
,inactive,inactive,16.2,inactive,,CN(C)CCC(=O)Nc1ccc2c(c1)C(=O)c1cc(NC(=O)CCN(C)C)ccc1-2,8.5,12,8.2,,,
,inactive,inactive,44,inactive,,CN1CCN(CCC(=O)Nc2ccc3c(c2)C(=O)c2cc(NC(=O)CCN4CCN(C)CC4)ccc2-3)CC1,> 25,,> 25,> 25,,
,inactive,inactive,16.5,inactive,,O=C(CCN1CCCCC1CCO)Nc1ccc2c(c1)C(=O)c1cc(NC(=O)CCN3CCCCC3CCO)ccc1-2 (stereo not drawn),14.5,> 25,20,,,
,inactive,inactive,8,inactive,,O=C(CCN1CCCCC1CO)Nc1ccc2c(c1)C(=O)c1cc(NC(=O)CCN3CCCCC3CO)ccc1-2 (stereo not drawn),14,13,15,,,
,inactive,inactive,18.5,inactive,,C[N+](C)(C)CCC(=O)Nc1ccc2c(c1)C(=O)c1cc(NC(=O)CC[N+](C)(C)C)ccc1-2,1.95,2.25,1.95,,,
,inactive,inactive,33,inactive,,C[N+]1(CCC(=O)Nc2ccc3c(c2)C(=O)c2cc(NC(=O)CC[N+]4(C)CCCCC4CO)ccc2-3)CCCCC1CO (stereo not drawn),4.2,3.75,4.3,,,
Weak inhibition,inactive,inactive,> 20,,,CCC1CCCC[N+]1(C)CCC(=O)Nc1ccc2c(c1)C(=O)c1cc(NC(=O)CC[N+]3(C)CCCCC3CC)ccc1-2 (stereo not drawn),2.35,2.9,2.6,,,
,inactive,inactive,> 50,inactive,,O=C(CCN1CCN(c2ccccc2)CC1)Nc1ccc2c(c1)C(=O)c1cc(NC(=O)CCN3CCN(c4ccccc4)CC3)ccc1-2,> 25,> 25,> 25,,,
,inactive,inactive,17,inactive,,CCN1CCN(CCC(=O)Nc2ccc3c(c2)C(=O)c2cc(NC(=O)CCN4CCN(CC)CC4)ccc2-3)CC1,> 25,> 25,> 25,,,
,inactive,inactive,25.4,inactive,,CC[N+](C)(CC)CCC(=O)Nc1ccc2c(c1)C(=O)c1cc(NC(=O)CC[N+](C)(CC)CC)ccc1-2,2.45,3.7,2.4,,,
,inactive,inactive,> 50,inactive,,O=C(CCN1CCOCC1)Nc1ccc2c(c1)C(=O)c1cc(NC(=O)CCN3CCOCC3)ccc1-2,> 25,> 25,> 25,,,
,inactive,inactive,> 50,inactive,,O=C(CCN1CCN(c2ccccn2)CC1)Nc1ccc2c(c1)C(=O)c1cc(NC(=O)CCN3CCN(c4ccccn4)CC3)ccc1-2,> 25,> 25,> 25,,,
Weak inhibition,inactive,inactive,> 20,,,C[N+]1(CCC(=O)Nc2ccc3c(c2)C(=O)c2cc(NC(=O)CC[N+]4(C)CCC(O)CC4)ccc2-3)CCC(O)CC1 (stereo not drawn),,2.4,,,1.95,4.7
